According to PMC8159897 (Angewandte Chemie (International ed. in English), 2021):

Columns and labels:
[1] = Critical micelle concentration; assay type: physicochemical; details: self-assembly / aggregation (Figures S2, S16)
Golgi of HeLa cells = test: Golgi accumulation; assay type: cell-based; details: pS1 10 μM, from 1 minute to 8 minutes of incubation
Outline: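 HeLa cells first transfected 24 h with CellLight Golgi-RFP to mark the Golgi. They were then given the NBD-labelled thiophosphopeptide test compound at 10 μM and imaged live by confocal microscopy 1, 4 and 8 min after addition. Golgi-localised green (NBD) fluorescence was compared with the red Golgi-RFP signal, and the RFP stain was checked for bleed-through into the green channel.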

[2] = test system: alkaline phosphatase (ALP); details: incubated with ALP (0.1 U/mL) for about 16 minutes (Figure S15)

SMILES | critical micelle concentration (CMC) [1] [µM] | enhancement of fluorescence intensity at the Golgi (Golgi of HeLa cells) | conversion ratio to dephosphorylated product [2]
O=C(CCNc1ccc([N+](=O)[O-])c2nonc12)N[C@H](Cc1ccccc1)C(=O)N[C@H](Cc1ccccc1)C(=O)NCCSP(=O)(O)O [pS1] | 6.0 | about 7 times | –
O=C(Cc1ccc2ccccc2c1)N[C@H](Cc1ccccc1)C(=O)N[C@H](Cc1ccccc1)C(=O)NCCSP(=O)(O)O [pS2] | 9.5 | – | nearly fully converted
